# Results taken from publication PMC11185543 (bioRxiv, 2024).
# Where a SMILES comes first, the peptide text is derived from it. The star is where a group is joined. Cbz = O=C(OCc1ccccc1)*
# Key:
# p-GCN2 = test: Immunoblot for p-GCN2 in mouse embryonic fibroblasts; type: cell-based; conditions: 6 h, MEFs
# Procedure, shortened: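 MEFs grown in DMEM with 10% FBS were exposed to test compound (1 μM or 100 nM) or DMSO for 6 h. Protein lysates were collected and immunoblotted.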
# NOD mice [1] = test: β cell mass in NOD mice after two weeks of treatment; type: in vivo; conditions: 0.25 or 2.5 mg/kg intraperitoneal for 2 weeks
# Procedure, shortened: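 Female NOD mice, 6 weeks old, were given test compound or vehicle (5% DMSO, 2% Tween 80, 20% PEG400, saline) intraperitoneally for two weeks. Pancreata were fixed in 4% paraformaldehyde, paraffin-embedded, sectioned and stained for insulin. β cell mass was derived from insulin+ area relative to whole pancreas area. N=4–5 mice per group; mean ±SEM; ANOVA.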
# human islets = test: Polyribosome profiling of human islets treated with proinflammatory cytokines; type: cell-based; conditions: 50 nM with IFN-γ + IL-1β
# Procedure, shortened: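 Human islets were pretreated 1 h with vehicle or test compound (50 nM), then exposed 18–24 h to 1000 IU/mL IFN-γ + 50 IU/mL IL-1β. Translation was halted with 50 μg/mL cycloheximide for 10 min, and lysates were made in buffer pH 7.5 with 10 mM MgCl2. Lysates were run on a 50–10% sucrose gradient (40,000 rpm, 2 h, 4°C) and fractionated with A254 monitoring. Fraction RNA was quantified by qRT-PCR relative to input.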
# NOD mice [2] = test: Insulitis score in prediabetic NOD mice after two weeks of treatment; type: in vivo; conditions: 0.25 or 2.5 mg/kg intraperitoneal for 2 weeks
# Procedure, shortened: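 Female NOD mice, 6 weeks old, received vehicle (5% DMSO, 2% Tween 80, 20% PEG400, saline) or test compound by intraperitoneal injection for two weeks. Pancreata were fixed in 4% paraformaldehyde, paraffin-embedded and sectioned. Islet infiltration was scored 1–4: none, <50% circumference, >50% circumference, intra-islet. N=4–5 mice per group; mean ±SEM; ANOVA.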
# PD-L1 = type: cell-based, human; conditions: 10 μM concurrent with cytokines 18–24 h, GOLM1 siRNA, EndoC-βH1 cells
# Procedure, shortened: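 EndoC-βH1 cells (low-glucose DMEM, 2% BSA, nicotinamide, β-mercaptoethanol, matrigel-fibronectin coating) had 1 h pretreatment with DMSO or test compound (50 nM). They were then co-treated 18–24 h with 1000 IU/mL IFN-γ + 50 IU/mL IL-1β. For knockdown, Accell GOLM1 siRNA was used and protein was taken 72–96 h later. Proteasome blockade was 10 μM MG132 with cytokines 18–24 h, starting 72 h post-knockdown. Immunoblot; N=3 biological replicates; ANOVA.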
smiles,measurement,setting,value
O=C(CC1NCCCC1O)Cn1cnc2cc(Br)c(Cl)cc2c1=O (stereo not drawn) [halofuginone],effect on p-GCN2,p-GCN2; 100 nM,robustly induces p-GCN2
O=C(COc1ccc(Cl)cc1)NC1CCC(NC(=O)COc2ccc(Cl)cc2)CC1 (stereo not drawn) [ISRIB],β cell mass,NOD mice [1],no effect on β cell mass
same,RNA sedimenting with polysomes (translation initiation blockade),human islets,recovery of the RNA sedimenting with polysomes
same,insulitis,NOD mice [2],significant reduction in insulitis
C/C=C(/C)C(=O)O[C@H]1C(C)=C2[C@H]([C@@H]1OC(=O)CCCCCCC)[C@@](C)(OC(C)=O)C[C@H](OC(=O)CCC)[C@@]1(O)[C@H]2OC(=O)[C@@]1(C)O [thapsigargin],effect on p-GCN2,p-GCN2; 1 μM,suppresses it
CC(C)C[C@@H](C=O)NC(=O)[C@H](CC(C)C)NC(=O)[C@H](CC(C)C)NC(=O)OCc1ccccc1 [MG132] (Cbz-Leu-Leu-Leu-aldehyde),attenuation of PD-L1 levels upon GOLM1 knockdown,PD-L1,partially reversed
